M1 ag: M1 muscarinic receptor agonists, primary screen, CHO-M1 cells, Fluo-4 calcium, agonist mode; B-score at 10 µM; AID 626, 2007; 3% of 64,000 active; Fluo-4 calcium fluorescence; stronger effect = higher value;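 active = fluorescence rise, raw or as B-score row- and column-corrected plate score, outside the 99.7% band of its plate's samples, either direction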
S1P1 ag-PAM: S1P1 agonists and agonism potentiators, primary screen, cell-based, primary and confirmation screens, CRE-bla reporter; Sphingosine 1-phosphate receptor 1 (Homo sapiens), P21453; 0.57% of 56,000 active; AID 449, 2006; S1P1 CRE-bla cells, forskolin, beta-lactamase FRET, potentiator mode; S1P1 agonist co-added at EC20, 2 nM; 100% = saturating reference agonist, 0% = basal; activation, % at 9.5 µM;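 active = activation above a cutoff set at the mean activation of all tested compounds plus 3 SD, cut at about 54% in these data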;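 also: forskolin at 4 µM as EC80 and the EC20 agonist is SEW2871; 100% = SEW2871 at its EC100 plus forskolin at EC80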
D1 allo mod: D1 CRE-luciferase signal change, two-sided – cell-based, HEK293 D1, dopamine EC30, D1 allosteric modulator project, primary screen; B-score at 10 µM; 5.9% of 58,000 active; dopamine EC30 potentiation; actives deviate in either direction; D(1A) dopamine receptor (Homo sapiens), P21728;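 active = luminescence count or its row- and column-corrected plate score outside the 99.7% band of the plate's sample wells, on either side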
S1P3 ag: human S1P3 receptor agonists, primary screen, cell-based, primary and confirmation, NFAT-BLA reporter; AID 373, 2006; activation, % at 4.5 µM; 0.1% of 60,000 active; Sphingosine 1-phosphate receptor 3 (Homo sapiens), Q99500; S1P3 NFAT-BLA reporter cells, agonism, FRET ratio; relative to 1 µM S1P, basal subtracted;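 active = activation above the screen-wide mean plus 3 SD, cut at about 4.5% in these data, passing the limit was not always enough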
Target sequence (Q99500 whole entry, looked up): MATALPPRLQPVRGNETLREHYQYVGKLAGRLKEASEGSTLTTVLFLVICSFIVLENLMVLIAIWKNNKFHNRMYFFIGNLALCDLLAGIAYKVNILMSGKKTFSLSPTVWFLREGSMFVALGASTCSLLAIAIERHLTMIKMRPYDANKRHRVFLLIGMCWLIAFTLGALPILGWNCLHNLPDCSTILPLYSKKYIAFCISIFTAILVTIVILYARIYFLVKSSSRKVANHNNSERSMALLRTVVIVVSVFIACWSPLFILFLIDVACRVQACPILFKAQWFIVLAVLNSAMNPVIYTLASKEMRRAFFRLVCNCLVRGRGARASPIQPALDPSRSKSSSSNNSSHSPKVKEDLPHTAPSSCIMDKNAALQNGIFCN
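Measure – % activation relative to 1 µM S1P (100%), per plate · System – stable CHO line with human S1P3, Gα16, NFAT-BLA reporter · Timing – cells plated overnight, compound 4 h 37 °C, substrate 2 h RT · Technique – fluorescent BLA substrate, ex 405 nm, em 460/535 nm ratio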
M1 antagonist: antagonists of rat M1 muscarinic receptor; Muscarinic acetylcholine receptor M1 (Rattus norvegicus), P08482; 3.4% of 64,000 active; CHO-M1 cells, Fluo-4 calcium, ACh EC80 antagonist mode; stronger effect = lower value; B-score at 10 µM;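 active = calcium fluorescence response, raw or row-and-column corrected B-score, differing from the plate sample mean either way at a set confidence level, mostly lower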
D1 PAM confirm: D1 receptor positive allosteric modulators, retest, confirmation, cell-based, HEK293 D1, CRE-luciferase, duplicate; 88% of 2,200 active; luminescence at 10 µM; shares compounds with D1 allo mod; dopamine EC30 potentiation; stronger effect = higher value;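 active = luminescence in either of two replicates above the same-plate mean plus 3 SD of the low-dose dopamine control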
D1 ag no DA: D1 receptor agonism without dopamine, confirmation, mechanism study for D1 allosteric modulator project, cell-based, HEK293 D1, CRE-luciferase, secondary assay 1 | shares compounds with D1 allo mod | luminescence, no dopamine; stronger effect = higher value | luminescence at 10 µM | 0.8% of 1,900 active; in the data active = luminescence above about 3900
Isoprot counter: counter-screen for D1 modulators: isoproterenol response in HEK293 cells; shares compounds with D1 allo mod; HEK293 D1 CRE-luciferase, isoproterenol EC30 counter-screen; stronger effect = higher value; luminescence at 10 µM; 63% of 2,200 active;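 active = luminescence in either replicate above plate mean of wells with a partly effective reference agonist dose plus 3 SD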;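 also: isoproterenol raises cAMP through native beta-adrenoceptor Gs so signal bypasses D1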
* hit, by the source's call; . = no result shown. This is a sample that favours compounds with a hit; in the whole collection about 11% have one here.

SMILES | M1 ag | S1P1 ag-PAM | D1 allo mod | S1P3 ag | M1 antagonist | D1 PAM confirm | D1 ag no DA | Isoprot counter
CCOc1ccc(-c2noc(-c3ccncc3)n2)cc1OCC | -1.3 | 109* | 11* | 17* | -0.56 | . | 1596 | 3808*
CCOC(=O)c1cc2c(=O)n3ccccc3nc2n(CCCOC)c1=NC(C)=O | -0.18 | . | 4.7* | . | 0.14 | 9064* | . | 2596
COC(=O)c1ccc(=O)n(Cc2ccc3c(c2)OCO3)c1 | -0.31 | 3 | -0.12 | -6 | -0.11 | . | . | .
Cc1cc(NS(=O)(=O)Cc2ccccc2)no1 | 0.034 | -7 | -0.63 | 0 | -0.46 | . | . | .
COc1ccc(C2C(C#N)=C(N)Oc3n[nH]c(-c4ccccn4)c32)c(OC)c1OC (centres undefined) | -0.76 | -27 | 11* | 0 | 0.53 | 17692* | 1644 | 5544*
COc1ccc(C(c2sc3ncnn3c2O)N2CCN(c3ccccc3F)CC2)cc1OC (centres undefined) | -0.38 | -28 | 4.8* | 0 | 0.65 | 14444* | 1744 | 3908*
CCOCCCNC(=O)Cn1cc2c(n1)CCCCC2 | -0.94 | -24 | 0.87 | 1 | 0.19 | . | . | .
COc1ccc(C(=O)c2no[n+]([O-])c2C(=O)c2ccc(OC)cc2)cc1 | 1.6 | -7 | -0.4 | 0 | -0.26 | . | . | .
CCOC(=O)c1oc2ccc(S(=O)(=O)N3CCOCC3)cc2c1C | -1.2 | . | 4.3* | . | -0.21 | 7344* | 1548 | 2632
Cc1nc(NC(=O)c2ccccc2)sc1-c1csc(N)n1 | 0.5 | 15 | -0.53 | -1 | -0.0056 | . | . | .
CCOc1ccccc1C1NC(=O)NC(C)=C1C(=O)OC1CCCCC1 (centres undefined) | 1.3 | -12 | 4.2* | -1 | 0.49 | 5388* | 1456 | 2264
CC1(C)Cc2c(C#N)c(SCCC#N)nc(N3CCOCC3)c2CS1 | 0.14 | 4 | 5.5* | 7 | 1.6 | 12904* | 1588 | 4280*
COc1ccc(/C=C(/C#N)c2cccnc2)cc1OC | 0.83 | -11 | 34* | -3 | 0.15 | 21544* | 1648 | 5004*
CCC(C)Nc1nc(OC)nc(N(C)C#N)n1 (centres undefined) | -0.039 | -2 | 6.9* | -2 | 0.0047 | 12160* | 2240 | 3104
CCCCc1nc2n[nH]c(N)c2c2c1CCCC2 | -0.64 | -28 | 21* | 1 | 0.79 | 20280* | 1464 | 6316*
CCN1CCN(CCC(=O)Nc2ccccc2OC)CC1 | 0.43 | 17 | -0.55 | 1 | 0.67 | . | . | .
N#Cc1c(N)nc(SC2CCCCC2=O)c(C#N)c1-c1ccco1 (centres undefined) | 0.36 | . | . | . | 1.7 | . | . | .
O=C(c1ccco1)N1CCN(Cc2cccc(F)c2)CC1 | -1.1 | . | -0.19 | -1 | -0.12 | . | . | .
COc1nc(/C(N)=N/O)nc(N2CCCCC2)n1 | -0.034 | -25 | 13* | -1 | 1.1 | 24932* | 1416 | 5356*
CCOc1ccc(S(=O)(=O)N(C)C)cc1-c1nc2c(C(C)(C)C)nn(C)c2c(=O)[nH]1 | -0.0043 | -10 | 3.1 | 2 | 0.38 | . | . | .
c1csc(-c2nn3c(C4COc5ccccc5O4)nnc3s2)c1 (centres undefined) | -0.64 | -57 | 8.6* | -1 | -0.15 | 18120* | 1676 | 4616*
Cc1ccc(NC(=O)N2C(=O)C3(OCCO3)c3ccccc32)cc1 | -1.1 | -12 | -0.8 | 0 | -0.17 | . | . | .
Cc1cc(-n2c(C)cc(C(=O)CSc3nnc4sc5ccccc5n34)c2C)no1 | 0.015 | -10 | 0.81 | 1 | -0.53 | . | . | .

High-throughput results deposited in PubChem BioAssay by several laboratories.
